In the RNAGym collection of RNA variant scans (doi:10.1126/science.aae0568):
This sample holds only a part of the variants without activity.

B1: tRNA (parent)
chain: GUUCCGUUGGCGUAAUGGUAACGCGUCUCCCUCCUAAGGAGAAGACUGCGGGUUCGAGUCCCGUACGGAACG

Variants of: B1
Test: yeast fitness relative to wild type (ratio to wild type); higher = fitter; tRNA-Arg(CCU), competitive growth, 37 C, YPD
How it was run: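 Start and end populations of a pooled competition were compared by 100-nucleotide paired-end sequencing of gene amplicons. The Saccharomyces cerevisiae strains carried tRNA-Arg(CCU) gene variants at the native genomic locus, synthesised with a 3% per-site mutation rate at 69 sites, and competed in YPD at 37°C for 24 hours in six parallel replicates. Darwinian fitness relative to wild type was based on the change in genotype frequencies. Genotypes required ≥ 100 starting reads, and estimates < 0.5 were set to 0.5.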
For A14U U26A G58C, the yeast fitness was at most 0.5. A15C U28A C34G A43U G63U U64C showed a yeast fitness of at most 0.5. For A15G G63A, the yeast fitness was 0.926. Work on A15G G44C G68U yielded a yeast fitness of at most 0.5. With A15G G58A G68C the yeast fitness was 0.596. A15G A20U G68A showed a yeast fitness of 0.545. Variant A15C G51C C61U has a yeast fitness of at most 0.5. Work on A15G A42U A57C yielded a yeast fitness of 0.532. In the case of A15C U35C U47C, the yeast fitness is reported as at most 0.5. A15G U32A showed a yeast fitness of 0.637. Work on A15U C34U A57U C60U yielded a yeast fitness of 0.725. A15C C29U G68C showed a yeast fitness of at most 0.5. A15U C66U A70C gave a yeast fitness of 0.566. With A14U U19A A21C G48C G63A A70G the yeast fitness was at most 0.5. A15G G58C C62G showed a yeast fitness of at most 0.5. In the case of A15G C31U C60U, the yeast fitness is reported as 0.543. In the case of A15C G17C, the yeast fitness is reported as 0.62. A15U A20C U32G A65C gave a yeast fitness of 0.537. In the case of A15G C46G G67A, the yeast fitness is reported as 0.623. In the case of A15G U35A G48A A57G C62G, the yeast fitness is reported as at most 0.5. In the case of A15C G38A C49A, the yeast fitness is reported as at most 0.5. Variant A15U A40U G52A G68A has a yeast fitness of 0.596. With A15C C30A G48C G56C the yeast fitness was at most 0.5. A15U A21C C29U C30A G38A showed a yeast fitness of at most 0.5. With A15C U28C G48C the yeast fitness was at most 0.5. For A15G C30A C62G, the yeast fitness was 0.634. A15C C27U C30U U32G U35A A37C A57U gave a yeast fitness of at most 0.5. In the case of A15C C24A U53C, the yeast fitness is reported as at most 0.5. Variant A15U A21G C24U C33U A40C A43C C49U C61U has a yeast fitness of 0.516. Work on A15U C33G C66U yielded a yeast fitness of at most 0.5. Work on A15U C22G G52A A65U yielded a yeast fitness of at most 0.5. A15C C46U G51A C66A gave a yeast fitness of at most 0.5. A15U U16C A40U U59A A70C showed a yeast fitness of at most 0.5. A15G C22G gave a yeast fitness of 0.893. A15C C27A showed a yeast fitness of 0.554. Variant A15C G39A A65G has a yeast fitness of 0.517. A15C C22G A43C G52C showed a yeast fitness of at most 0.5. A15U G25A gave a yeast fitness of 1. For A15U G18C, the yeast fitness was 0.589. Work on A15G U64G A69C yielded a yeast fitness of 0.564. With A15G C24G C31G G50A the yeast fitness was at most 0.5. For A15C A20C G39C A69C, the yeast fitness was at most 0.5. Work on A15G C30G A42C A43C C46G A65C yielded a yeast fitness of at most 0.5. A15C A20G A21U C66G showed a yeast fitness of at most 0.5. In the case of A15C G18A U19G G58C, the yeast fitness is reported as at most 0.5. A15C A70C showed a yeast fitness of 0.751. A15C G39A G67A gave a yeast fitness of at most 0.5. A15U C22G A37G C55G C60G gave a yeast fitness of at most 0.5. Variant A15U A65C G67A has a yeast fitness of at most 0.5. Work on A15U C24G C66U yielded a yeast fitness of 0.608. In the case of A15G G41C G51C C61G, the yeast fitness is reported as 0.726. A15U A20U C27G C49G gave a yeast fitness of 0.64. For A15G G18A A69U, the yeast fitness was 0.648. With A15G A57C the yeast fitness was 0.636. For A15G A57G, the yeast fitness was 0.899. Work on A15C U16A A21G U26A C30U C61A A69U yielded a yeast fitness of 0.575. Work on A15U C30U A37G U59A yielded a yeast fitness of at most 0.5. A14U U19A A21C G48C A70G gave a yeast fitness of 0.505. For A15C A43U G67A, the yeast fitness was 0.535. A14U U64C A65G showed a yeast fitness of 0.567. In the case of A15G C30G G39C, the yeast fitness is reported as at most 0.5. With A15G G67A A69C the yeast fitness was 0.767. In the case of A15G C31G G44C C46G, the yeast fitness is reported as 0.647. A14U U26A C62G showed a yeast fitness of at most 0.5. In the case of A15C U26A C31G U32A G63A, the yeast fitness is reported as at most 0.5. A15C U35C C46G showed a yeast fitness of 0.67. Work on A15U A21C U53C G56C A65G yielded a yeast fitness of 0.77. A15G C29A C34G showed a yeast fitness of at most 0.5. Work on A15C G58A G68A yielded a yeast fitness of 0.611. For A15C G23C C60U A69G, the yeast fitness was at most 0.5. For A14U U59A, the yeast fitness was 0.583. A15C C55A gave a yeast fitness of 0.562. For A15U G39C U47C, the yeast fitness was at most 0.5. A15G A20U C29G A43G G67A gave a yeast fitness of at most 0.5. Variant A15U G38C G39A A43C U59A C60U has a yeast fitness of at most 0.5. In the case of A15C C22A G25C U28A A36U A57C A65C G68C, the yeast fitness is reported as 0.568. For A15C G18A C24G C55A, the yeast fitness was at most 0.5. With A15G C24A U64C the yeast fitness was at most 0.5. In the case of A15U C24U A37U U54G, the yeast fitness is reported as at most 0.5. For A15U C60G C61U G68A, the yeast fitness was at most 0.5. A15G A36G G56U C62U showed a yeast fitness of at most 0.5. A15C G17A G38C C62U gave a yeast fitness of at most 0.5. A15C G56A G67A showed a yeast fitness of 0.61. Work on A15G A20C C34U U59G yielded a yeast fitness of 0.705. A15U C31U C49U G52A A57U G58C gave a yeast fitness of at most 0.5. A15G U16G G39A A45C C61A showed a yeast fitness of at most 0.5. For A15C C31A U59C G63A A69G, the yeast fitness was at most 0.5. A15U C29A C34G U59A A69C gave a yeast fitness of at most 0.5. A15C A21U C62U showed a yeast fitness of 0.53. A15C G48A U64G gave a yeast fitness of 0.593. In the case of A15G U35G A43G C66U, the yeast fitness is reported as at most 0.5. A15C A21U G39A gave a yeast fitness of at most 0.5. A15U A36U C60G gave a yeast fitness of at most 0.5. With A15G G17A U19A U32G the yeast fitness was at most 0.5. For A15G U35C, the yeast fitness was 0.892. For A15U C24U G44A, the yeast fitness was 0.503. With A15U A57G the yeast fitness was 0.927. Variant A15U A57C has a yeast fitness of 0.637. A15G C24A C66U showed a yeast fitness of at most 0.5. For A15C U16A A21G U26A C30U, the yeast fitness was at most 0.5. Variant A15G C49G C55G has a yeast fitness of 0.577. For A15C C34G C60U, the yeast fitness was at most 0.5. A15U A36C A40U G58C G67C gave a yeast fitness of at most 0.5. A15C C33U U47G C49U G52C A70G gave a yeast fitness of 0.585. For A15C A20G A65G, the yeast fitness was at most 0.5. A15G C24A C34G A65U showed a yeast fitness of at most 0.5. A15G G56A C62U A70C gave a yeast fitness of 0.543. For A14U U35C U53G, the yeast fitness was 0.634. Variant A15G C60G A69C has a yeast fitness of 0.585. For A15G C34U A40U A69C, the yeast fitness was at most 0.5. With A15U C22G C31U G50A the yeast fitness was at most 0.5. Work on A15U A57U A65C yielded a yeast fitness of 0.586. For A15U C24A G25A U47C G52C C61G, the yeast fitness was at most 0.5. Variant A15U C22G U32A C66A has a yeast fitness of at most 0.5. A15G A37U A40C A43C gave a yeast fitness of at most 0.5. A15G G39C A69C gave a yeast fitness of 0.624. For A15G G23A A36G C55A, the yeast fitness was at most 0.5. For A15U A42C G48A G50C, the yeast fitness was at most 0.5. With A15U A20G A37C the yeast fitness was at most 0.5. For A15U C33G A43C G44U, the yeast fitness was at most 0.5. Variant A15G A20C C60U has a yeast fitness of at most 0.5. A15G C49U C61U gave a yeast fitness of 0.672. With A15G G17A C33U the yeast fitness was at most 0.5. A15U C27U U28G C33U showed a yeast fitness of at most 0.5. With A15G C30U A69U the yeast fitness was 0.609. In the case of A15U G18C C34G A42G G52C, the yeast fitness is reported as 0.575. Work on A15C G25C C29U U35C A43U A69U yielded a yeast fitness of at most 0.5. For A15C C27U G63A, the yeast fitness was at most 0.5. A15G C33U A40G G51C A57U gave a yeast fitness of at most 0.5. In the case of A15G U26A C66A, the yeast fitness is reported as at most 0.5. Work on A15U U28G C33U yielded a yeast fitness of at most 0.5. In the case of A15C G17C C31G G50C C62G A70C, the yeast fitness is reported as at most 0.5. With A15U C30U A37G the yeast fitness was at most 0.5. Work on A15C G52A A57U C60U A65G G68A yielded a yeast fitness of at most 0.5. Work on A15G G39A A40G A57C yielded a yeast fitness of 0.534. For A15U G25A C33G C62G, the yeast fitness was at most 0.5. Work on A15G A21C yielded a yeast fitness of 0.709. A15C C31A U35C A45U showed a yeast fitness of at most 0.5. A15G G23C G44A showed a yeast fitness of at most 0.5. A15G G58A C62U A69C showed a yeast fitness of 0.685. Work on A15U C33U G44C C55A yielded a yeast fitness of at most 0.5. For A15G G25A A37G A70C, the yeast fitness was 0.522. For A15C G50A C60G U64G, the yeast fitness was at most 0.5. Variant A15G C30G G63A has a yeast fitness of at most 0.5. With A15C A20U C31G C62A the yeast fitness was at most 0.5. A15U G23A C60G gave a yeast fitness of at most 0.5. In the case of A15G G17A C30A C61A, the yeast fitness is reported as at most 0.5. A15U G18A C33G A42C showed a yeast fitness of at most 0.5. For A15U G25C G68A, the yeast fitness was at most 0.5. For A15U G17A C46U C62U, the yeast fitness was 0.865. For A15G G48A C62U, the yeast fitness was 1.03. Work on A15U G38C G39A A43C A57U yielded a yeast fitness of at most 0.5. Work on A15G U35C A36G A37G C61G G67C yielded a yeast fitness of at most 0.5. With A15G A42U the yeast fitness was 0.971. With A14U U26A the yeast fitness was 0.694. Variant A15U C30U has a yeast fitness of 0.859. Variant A15C U59A C61A has a yeast fitness of 0.698. A15U A40G G52C C62G gave a yeast fitness of at most 0.5. A15C C33U A36U C66U showed a yeast fitness of at most 0.5. In the case of A15U U19G, the yeast fitness is reported as 0.631. Variant A15C C22A has a yeast fitness of 0.697. With A15G U64A the yeast fitness was 0.706. Work on A15C U19A U64A A65G G67U yielded a yeast fitness of at most 0.5. With A15U A45C C46A G67A the yeast fitness was at most 0.5. With A15G A36C G67C the yeast fitness was at most 0.5. Variant A15G A36C has a yeast fitness of 0.515. A15U A42G gave a yeast fitness of 0.746.
